What is called Kd is the free concentration of one partner at which half of the binding sites on the other are occupied at equilibrium, for simple one-to-one binding.

This is an account of results in ChEMBL document CHEMBL5712886, “Discovery and Characterization of GSK2801, a Selective Chemical Probe for the Bromodomains BAZ2A and BAZ2B” (J Med Chem, 2016).

In experiment [1] the target is T1, Bromodomain-containing protein 9 (Homo sapiens) (UniProt Q9H8M2).
T1 sequence (whole entry): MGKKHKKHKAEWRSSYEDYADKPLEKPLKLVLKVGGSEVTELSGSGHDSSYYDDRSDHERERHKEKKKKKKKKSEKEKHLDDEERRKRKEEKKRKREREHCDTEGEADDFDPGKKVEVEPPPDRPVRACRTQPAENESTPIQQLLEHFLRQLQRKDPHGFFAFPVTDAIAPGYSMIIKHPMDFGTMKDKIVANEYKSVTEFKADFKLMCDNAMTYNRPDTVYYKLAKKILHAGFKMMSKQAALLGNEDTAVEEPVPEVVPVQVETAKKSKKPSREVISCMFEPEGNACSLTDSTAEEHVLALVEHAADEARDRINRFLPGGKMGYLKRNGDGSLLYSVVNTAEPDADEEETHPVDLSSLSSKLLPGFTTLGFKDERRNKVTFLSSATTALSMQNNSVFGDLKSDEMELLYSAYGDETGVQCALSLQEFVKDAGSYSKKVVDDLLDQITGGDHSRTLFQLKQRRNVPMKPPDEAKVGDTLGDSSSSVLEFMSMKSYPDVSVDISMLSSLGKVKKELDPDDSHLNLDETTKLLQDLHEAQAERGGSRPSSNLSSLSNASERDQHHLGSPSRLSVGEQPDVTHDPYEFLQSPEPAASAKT
Briefly: Binding affinity to biotinylated C-terminal Avi/His-TEV-fused BRD9 (unknown origin) expressed in Escherichia coli by isothermal titration calorimetric analysis.

Experiment [2] concerns the target Histone-lysine N-methyltransferase ASH1L (Homo sapiens) (UniProt Q9NR48). Briefly: Binding affinity to biotinylated ASH1L bromodomain (unknown origin) expressed in Escherichia coli at 0.2 to 1 uM by Biolayer Interferometric analysis. Conditions: dose 0.2-1 µM. An outline of the steps:
(§1)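 Bromodomains carrying a BirA biotin ligase targeting sequence, coexpressed with BirA in bacteria to give homogeneous in vivo biotin labelling, checked by mass spectrometry. Biotinylated proteins probed by biolayer interferometry with compound at two concentrations, 0.2 and 1.0 μM.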
A general note: Biolayer interferometry detects binding as a change in optical thickness at a sensor tip.

Experiment [3] has as its target Bromodomain-containing protein 1 (Homo sapiens) (UniProt O95696). Briefly: Binding affinity to biotinylated BRD1 (unknown origin) expressed in Escherichia coli at 0.2 to 1 uM by Biolayer Interferometric analysis. The conditions noted are these: dose 0.2-1 µM. An outline of the steps:
as §1

Experiment [4] addresses Bromodomain-containing protein 3 (Homo sapiens) (UniProt Q15059). Briefly: Binding affinity to biotinylated BRD3 bromodomain-1 (unknown origin) expressed in Escherichia coli at 0.2 to 1 uM by Biolayer Interferometric analysis. The conditions noted are these: dose 0.2-1 µM. An outline of the steps: as §1
In experiment [5] the target is Bromodomain-containing protein 4 (Homo sapiens) (UniProt O60885). Briefly: Binding affinity to biotinylated BRD4 bromodomain-2 (unknown origin) expressed in Escherichia coli at 0.2 to 1 uM by Biolayer Interferometric analysis. Conditions: dose 0.2-1 µM. An outline of the steps:
as §1

In experiment [6] the target is Bromodomain testis-specific protein (Homo sapiens) (UniProt Q58F21). Briefly: Binding affinity to biotinylated BRDT bromodomain-2 (unknown origin) expressed in Escherichia coli at 0.2 to 1 uM by Biolayer Interferometric analysis. The conditions noted are these: dose 0.2-1 µM. An outline of the steps:
as §1

The target in experiment [7] is Nucleosome-remodeling factor subunit BPTF (Homo sapiens) (UniProt Q12830). Briefly: Binding affinity to biotinylated FALZ (unknown origin) expressed in Escherichia coli at 0.2 to 1 uM by Biolayer Interferometric analysis. The conditions noted are these: dose 0.2-1 µM. An outline of the steps: as §1
Experiment [8] addresses Histone acetyltransferase KAT2A (Homo sapiens) (UniProt Q92830). Kind of experiment: Binding affinity to biotinylated GCN5L2 (unknown origin) expressed in Escherichia coli at 0.2 to 1 uM by Biolayer Interferometric analysis. The conditions noted are these: dose 0.2-1 µM. An outline of the steps: as §1
The target of experiment [9] is Protein polybromo-1 (Homo sapiens) (UniProt Q86U86). Kind of experiment: Binding affinity to biotinylated PB1 bromodomain-2 (unknown origin) expressed in Escherichia coli at 0.2 to 1 uM by Biolayer Interferometric analysis. The conditions noted are these: dose 0.2-1 µM. An outline of the steps: as §1
The target is the same in experiment [10]. Kind of experiment: Binding affinity to biotinylated PB1 bromodomain-6 (unknown origin) expressed in Escherichia coli at 0.2 to 1 uM by Biolayer Interferometric analysis. The conditions noted are these: dose 0.2-1 µM. An outline of the steps: as §1
The target in experiment [11] is T2, SWI/SNF-related matrix-associated actin-dependent regulator of chromatin subfamily A member 2 (Homo sapiens, UniProt P51531). Briefly: Binding affinity to biotinylated SMARCA2 (unknown origin) expressed in Escherichia coli at 0.2 to 1 uM by Biolayer Interferometric analysis. The conditions noted are these: dose 0.2-1 µM. An outline of the steps:
as §1

The target of experiment [12] is Transcription initiation factor TFIID subunit 1 (Homo sapiens) (UniProt P21675). Kind of experiment: Binding affinity to biotinylated TAF1 bromodomain-1 (unknown origin) expressed in Escherichia coli at 0.2 to 1 uM by Biolayer Interferometric analysis. Conditions: dose 0.2-1 µM. An outline of the steps:
as §1

Experiment [13] has the same target. Kind of experiment: Binding affinity to biotinylated TAF1 bromodomain-2 (unknown origin) expressed in Escherichia coli at 0.2 to 1 uM by Biolayer Interferometric analysis. The conditions noted are these: dose 0.2-1 µM. An outline of the steps: as §1
For experiment [14], the target named is Transcription intermediary factor 1-beta (Homo sapiens) (UniProt Q13263). Briefly: Binding affinity to biotinylated TRIM28 (unknown origin) expressed in Escherichia coli at 0.2 to 1 uM by Biolayer Interferometric analysis. The conditions noted are these: dose 0.2-1 µM. An outline of the steps:
as §1

The target of experiment [15] is Nuclear body protein SP140 (Homo sapiens) (UniProt Q13342). Kind of experiment: Binding affinity to biotinylated SP140 (unknown origin) expressed in Escherichia coli at 0.2 to 1 uM by Biolayer Interferometric analysis. The conditions noted are these: dose 0.2-1 µM. An outline of the steps: as §1
The target in experiment [16] is SWI/SNF-related matrix-associated actin-dependent regulator of chromatin subfamily A member 4 (Homo sapiens, UniProt P51532). Kind of experiment: Binding affinity to SMARCA4 in human HUT78 cell extract using GSK2801 affinity matrix by chemoproteomic competition binding assay. The class given is cell-free.
Experiment [17] deals with Transcription initiation factor TFIID subunit 1-like (Homo sapiens) (UniProt Q8IZX4). Kind of experiment: Binding affinity to biotinylated TAF1L bromodomain-2 (unknown origin) expressed in Escherichia coli at 0.2 to 1 uM by Biolayer Interferometric analysis. Conditions: dose 0.2-1 µM. An outline of the steps: as §1
In experiment [18] the target is Bromodomain adjacent to zinc finger domain protein 2A (Homo sapiens) (UniProt Q9UIF9). Briefly: Binding affinity to BAZ2A in human HuT78 cell extract up to 50 uM using GSK2801 affinity matrix by chemoproteomic competition binding assay. Type of experiment: cell-free.
The target in experiment [19] is Bromodomain adjacent to zinc finger domain protein 2B (Homo sapiens) (UniProt Q9UIF8). Kind of experiment: Binding affinity to BAZ2B in human HuT78 cell extract up to 50 uM using GSK2801 affinity matrix by chemoproteomic competition binding assay. Type of experiment: cell-free.
Experiment [20] concerns the target T2, SWI/SNF-related matrix-associated actin-dependent regulator of chromatin subfamily A member 2. Briefly: Binding affinity to SMARCA2 in human HuT78 cell extract using GSK2801 affinity matrix by chemoproteomic competition binding assay. The class given is cell-free.

The source made the active and inactive calls. The calls are words filed in the database; no cut-off is given here.

Sequence of Transcription initiation factor TFIID subunit 1 (Homo sapiens) (P21675 whole entry): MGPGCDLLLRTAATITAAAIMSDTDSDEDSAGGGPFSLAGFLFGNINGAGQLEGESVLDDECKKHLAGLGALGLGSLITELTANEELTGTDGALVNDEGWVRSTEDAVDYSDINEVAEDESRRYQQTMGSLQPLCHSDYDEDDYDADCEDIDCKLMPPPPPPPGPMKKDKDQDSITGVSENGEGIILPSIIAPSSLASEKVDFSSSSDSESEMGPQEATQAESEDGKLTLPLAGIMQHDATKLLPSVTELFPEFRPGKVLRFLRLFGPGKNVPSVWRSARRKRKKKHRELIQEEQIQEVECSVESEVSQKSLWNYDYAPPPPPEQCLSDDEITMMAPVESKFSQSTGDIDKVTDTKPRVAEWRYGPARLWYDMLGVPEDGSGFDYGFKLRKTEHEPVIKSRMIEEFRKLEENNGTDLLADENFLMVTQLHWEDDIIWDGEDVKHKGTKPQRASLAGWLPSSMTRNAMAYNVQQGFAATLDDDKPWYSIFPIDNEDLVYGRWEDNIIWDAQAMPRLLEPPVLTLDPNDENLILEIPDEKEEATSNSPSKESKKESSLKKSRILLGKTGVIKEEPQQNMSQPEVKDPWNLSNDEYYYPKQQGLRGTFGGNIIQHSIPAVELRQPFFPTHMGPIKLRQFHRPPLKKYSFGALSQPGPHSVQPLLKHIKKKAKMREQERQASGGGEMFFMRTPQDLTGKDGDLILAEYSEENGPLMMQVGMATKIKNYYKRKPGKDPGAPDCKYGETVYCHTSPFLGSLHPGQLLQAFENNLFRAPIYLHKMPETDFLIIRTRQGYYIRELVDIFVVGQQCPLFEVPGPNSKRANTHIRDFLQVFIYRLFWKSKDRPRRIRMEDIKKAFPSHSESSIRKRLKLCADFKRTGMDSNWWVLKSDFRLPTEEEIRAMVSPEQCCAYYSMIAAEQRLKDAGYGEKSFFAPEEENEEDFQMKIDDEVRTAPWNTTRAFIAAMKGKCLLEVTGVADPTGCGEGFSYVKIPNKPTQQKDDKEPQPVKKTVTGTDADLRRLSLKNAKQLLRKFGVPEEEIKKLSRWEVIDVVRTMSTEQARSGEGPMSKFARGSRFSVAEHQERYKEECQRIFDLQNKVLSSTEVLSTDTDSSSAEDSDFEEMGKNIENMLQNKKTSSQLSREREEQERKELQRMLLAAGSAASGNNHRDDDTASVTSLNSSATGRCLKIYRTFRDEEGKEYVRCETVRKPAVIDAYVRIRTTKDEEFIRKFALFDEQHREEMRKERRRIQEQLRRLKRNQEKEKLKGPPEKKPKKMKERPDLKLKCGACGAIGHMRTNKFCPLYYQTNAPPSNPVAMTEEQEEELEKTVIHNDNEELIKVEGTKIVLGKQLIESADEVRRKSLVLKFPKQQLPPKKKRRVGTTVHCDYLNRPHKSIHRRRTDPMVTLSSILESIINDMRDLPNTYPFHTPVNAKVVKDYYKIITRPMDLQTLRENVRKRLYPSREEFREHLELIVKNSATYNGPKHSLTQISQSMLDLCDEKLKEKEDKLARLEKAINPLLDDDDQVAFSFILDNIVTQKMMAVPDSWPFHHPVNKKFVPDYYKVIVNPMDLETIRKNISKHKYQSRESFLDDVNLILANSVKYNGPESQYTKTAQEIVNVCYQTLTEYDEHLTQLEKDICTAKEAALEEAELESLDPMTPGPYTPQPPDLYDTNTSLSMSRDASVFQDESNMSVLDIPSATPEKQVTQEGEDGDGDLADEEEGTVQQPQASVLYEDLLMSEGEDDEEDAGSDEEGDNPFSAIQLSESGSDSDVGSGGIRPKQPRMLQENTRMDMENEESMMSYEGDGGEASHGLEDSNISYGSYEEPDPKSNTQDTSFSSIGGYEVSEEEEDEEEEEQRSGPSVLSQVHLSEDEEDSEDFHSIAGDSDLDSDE
Sequence of Protein polybromo-1 (Homo sapiens) (Q86U86 whole entry): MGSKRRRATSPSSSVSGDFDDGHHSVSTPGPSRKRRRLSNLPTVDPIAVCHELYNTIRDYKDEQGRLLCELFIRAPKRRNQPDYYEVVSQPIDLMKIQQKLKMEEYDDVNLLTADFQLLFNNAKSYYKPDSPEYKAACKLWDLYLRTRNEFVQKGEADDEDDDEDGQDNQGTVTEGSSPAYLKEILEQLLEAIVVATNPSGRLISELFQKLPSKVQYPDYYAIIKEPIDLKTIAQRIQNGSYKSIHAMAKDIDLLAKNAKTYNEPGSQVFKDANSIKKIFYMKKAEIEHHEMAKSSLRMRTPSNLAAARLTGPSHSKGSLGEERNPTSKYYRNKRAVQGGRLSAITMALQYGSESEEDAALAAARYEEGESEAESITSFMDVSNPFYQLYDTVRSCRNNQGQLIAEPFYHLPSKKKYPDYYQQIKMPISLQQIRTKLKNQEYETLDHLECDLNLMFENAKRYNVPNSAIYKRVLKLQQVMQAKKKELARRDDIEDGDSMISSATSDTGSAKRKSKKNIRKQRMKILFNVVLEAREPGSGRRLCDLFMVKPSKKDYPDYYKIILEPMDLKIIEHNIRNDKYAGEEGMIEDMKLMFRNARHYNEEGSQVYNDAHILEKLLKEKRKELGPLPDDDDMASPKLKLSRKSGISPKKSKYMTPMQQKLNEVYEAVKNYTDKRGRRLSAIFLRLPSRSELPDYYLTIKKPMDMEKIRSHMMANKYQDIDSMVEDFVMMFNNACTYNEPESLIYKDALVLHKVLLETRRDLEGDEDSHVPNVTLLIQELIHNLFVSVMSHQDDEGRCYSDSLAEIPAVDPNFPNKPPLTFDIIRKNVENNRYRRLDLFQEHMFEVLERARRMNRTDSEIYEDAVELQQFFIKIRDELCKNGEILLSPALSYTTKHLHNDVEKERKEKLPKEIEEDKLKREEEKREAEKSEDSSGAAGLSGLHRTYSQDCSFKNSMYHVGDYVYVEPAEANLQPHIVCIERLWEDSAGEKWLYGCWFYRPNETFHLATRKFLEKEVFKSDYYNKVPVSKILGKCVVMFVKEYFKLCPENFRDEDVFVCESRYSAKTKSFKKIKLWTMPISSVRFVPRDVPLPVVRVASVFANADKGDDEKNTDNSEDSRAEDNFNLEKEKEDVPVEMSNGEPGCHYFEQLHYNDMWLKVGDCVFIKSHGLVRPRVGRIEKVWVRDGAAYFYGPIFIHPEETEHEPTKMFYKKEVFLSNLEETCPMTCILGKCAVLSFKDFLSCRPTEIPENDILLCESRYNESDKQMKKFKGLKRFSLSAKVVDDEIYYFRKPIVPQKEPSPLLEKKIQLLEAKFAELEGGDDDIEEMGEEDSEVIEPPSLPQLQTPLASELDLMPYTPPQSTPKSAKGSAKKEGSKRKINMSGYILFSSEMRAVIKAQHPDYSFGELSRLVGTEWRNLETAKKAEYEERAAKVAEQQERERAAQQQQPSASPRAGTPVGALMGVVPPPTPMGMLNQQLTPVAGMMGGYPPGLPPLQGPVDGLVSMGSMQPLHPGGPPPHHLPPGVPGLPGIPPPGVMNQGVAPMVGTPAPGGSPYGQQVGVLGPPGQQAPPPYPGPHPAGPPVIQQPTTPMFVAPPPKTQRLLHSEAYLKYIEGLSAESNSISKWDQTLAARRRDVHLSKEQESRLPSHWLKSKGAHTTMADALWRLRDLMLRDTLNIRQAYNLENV
T2 sequence (P51531 whole entry): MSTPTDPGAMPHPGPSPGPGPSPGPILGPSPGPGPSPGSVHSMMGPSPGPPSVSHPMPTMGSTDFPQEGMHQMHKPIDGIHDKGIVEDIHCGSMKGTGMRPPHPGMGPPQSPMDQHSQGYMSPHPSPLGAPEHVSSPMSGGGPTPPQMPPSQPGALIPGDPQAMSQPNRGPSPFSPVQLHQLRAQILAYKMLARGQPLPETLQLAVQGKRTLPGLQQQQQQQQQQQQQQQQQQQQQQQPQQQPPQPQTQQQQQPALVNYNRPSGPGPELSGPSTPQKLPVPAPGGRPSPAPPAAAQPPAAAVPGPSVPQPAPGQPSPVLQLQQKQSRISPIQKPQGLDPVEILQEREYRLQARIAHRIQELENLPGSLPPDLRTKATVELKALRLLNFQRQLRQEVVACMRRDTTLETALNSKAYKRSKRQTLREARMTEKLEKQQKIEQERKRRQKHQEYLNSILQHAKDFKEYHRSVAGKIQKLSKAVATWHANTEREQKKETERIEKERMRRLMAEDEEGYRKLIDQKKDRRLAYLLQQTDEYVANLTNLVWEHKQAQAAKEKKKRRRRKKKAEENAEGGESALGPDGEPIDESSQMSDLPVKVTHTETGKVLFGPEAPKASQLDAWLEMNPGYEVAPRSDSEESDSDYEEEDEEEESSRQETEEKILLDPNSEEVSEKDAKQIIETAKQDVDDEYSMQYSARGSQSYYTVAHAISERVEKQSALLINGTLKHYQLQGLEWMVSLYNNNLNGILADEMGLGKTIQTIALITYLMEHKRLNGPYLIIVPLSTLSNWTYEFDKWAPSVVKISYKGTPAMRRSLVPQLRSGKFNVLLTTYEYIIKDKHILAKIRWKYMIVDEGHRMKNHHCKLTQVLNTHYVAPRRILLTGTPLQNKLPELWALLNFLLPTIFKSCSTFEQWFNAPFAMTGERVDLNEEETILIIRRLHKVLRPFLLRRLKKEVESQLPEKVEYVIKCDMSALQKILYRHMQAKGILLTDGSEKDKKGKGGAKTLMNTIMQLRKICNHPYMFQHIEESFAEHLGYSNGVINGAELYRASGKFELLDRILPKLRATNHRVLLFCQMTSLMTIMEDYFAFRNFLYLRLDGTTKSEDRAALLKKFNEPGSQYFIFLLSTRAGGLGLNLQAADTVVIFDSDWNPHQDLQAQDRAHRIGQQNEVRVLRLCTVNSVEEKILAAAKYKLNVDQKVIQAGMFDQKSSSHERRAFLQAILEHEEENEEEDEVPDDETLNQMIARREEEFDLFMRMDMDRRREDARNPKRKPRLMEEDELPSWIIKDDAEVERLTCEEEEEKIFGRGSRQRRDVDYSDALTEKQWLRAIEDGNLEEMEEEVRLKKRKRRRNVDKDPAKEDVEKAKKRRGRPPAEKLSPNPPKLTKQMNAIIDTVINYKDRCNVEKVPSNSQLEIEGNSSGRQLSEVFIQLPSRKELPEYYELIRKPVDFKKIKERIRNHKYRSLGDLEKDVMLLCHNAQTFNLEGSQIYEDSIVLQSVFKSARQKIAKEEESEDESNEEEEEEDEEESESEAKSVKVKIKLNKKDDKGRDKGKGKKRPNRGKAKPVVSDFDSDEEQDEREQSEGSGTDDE

As to `CCCOc1ccn2c(C(C)=O)cc(-c3ccccc3S(C)(=O)=O)c2c1`, the Kb in experiment [1] is 0.826 10^6/M. The result in experiment [2], in experiment [3], in [4], in experiment [5], in experiment [6] and in experiment [7] was inactive. Besides, the result in [8], in [9], in experiment [10], in [11], in [12] and in experiment [13] was inactive. The result in [14] and in [15] was inactive.

Take `CCCOc1ccn2c(C(C)=O)cc(-c3cccc(OC)c3)c2c1`: the Kd in experiment [16] and in [20] was 15.8 µM each time. In addition, the outcome in [2], in [3], in experiment [4], in experiment [5], in experiment [6] and in experiment [7] was inactive. The outcome in experiment [8], in experiment [9], in [10], in [11], in experiment [12] and in experiment [13] was inactive. Further, the outcome in [17], in experiment [14], in experiment [15], in experiment [18] and in [19] was inactive.
